The source made the active and inactive calls. No cut-off for these calls is given here.
Columns and labels:
Mus musculus [1] = experiment: Analgesic activity in Swiss mouse at 100 umol/kg, po after 60 mins by hot plate test; assay type: functional
How it was run: (§1)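 Swiss mice (20–30 g) given 100 µmol/kg orally and placed on a hot plate at 55 ± 1 °C. Latency to fore- or hind-paw licking or jumping recorded 30, 60, 90 and 120 min after dosing. Baseline is the mean reaction time at 30 and 60 min before dosing. n = 6–8. ANOVA with Dunnett test vs control.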

Mus musculus [2] = experiment: Analgesic activity in Swiss mouse at 100 umol/kg, po after 30 mins by hot plate test; assay type: functional; how it was run: as §1
Mus musculus [3] = experiment: Antihyperalgesic activity in Swiss mouse assessed as inhibition of formalin-induced nociception at 100 umol/kg, po administered 40 mins before formalin challenge measured after 15 to 30 mins; assay type: functional, organism-based
How it was run: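 Swiss mice given 100 µmol/kg p.o. (vehicle arabic gum) 40 min before 20 µL of 2% formalin in 0.9% saline s.c. into the right hind paw. Licking/biting time recorded 0–5 min (neurogenic phase) and 15–30 min (inflammatory phase). n = 6. Mean ± S.E.M. ANOVA with Dunnett test vs control.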

Mus musculus [4] = experiment: Hypothermic activity in Swiss mouse assessed as decrease in rectal body temperature at 100 umol/kg, po after 1 hr at room temperature; assay type: organism-based; details: in vivo
How it was run: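 Swiss mice with normal rectal temperature (37.0–38.0 °C) were acclimatized 1 h at 25 °C room temperature, and baseline rectal temperature was taken. Animals were then dosed orally at 100 µmol/kg, and rectal temperature was re-measured 1 h later; change from baseline reported, n = 8, mean ± S.E.M., Dunnett versus control.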

Mus musculus [5] = experiment: Hepatotoxicity in Swiss mouse assessed as changes in morphology of liver parenchyma at 100 umol/kg, po for five days after 24 hrs of last dose; assay type: toxicity, organism-based; details: in vivo
How it was run: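 Swiss mice given 100 µmol/kg p.o. daily for 5 days; controls received vehicle. After blood collection 24 h post last dose, animals were killed with CO₂; ten liver samples per animal (two each from left, right, left middle, right middle and caudate lobes) fixed in 10% neutral buffered formalin, H&E stained, examined at 100× and 400× for necrosis or degeneration.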

Mus musculus [6] = experiment: Analgesic activity in Swiss mouse at 100 umol/kg, po after 90 mins by hot plate test; assay type: functional; how it was run: as §1
Mus musculus [7] = experiment: Analgesic activity in Swiss mouse assessed as inhibition of acetic acid-induced abdominal writhings at 100 umol/kg, po administered 60 mins before acetic acid challenge relative to control; design: scale not given: the % may be the effect or the level left
Mus musculus [8] = experiment: Analgesic activity in Swiss mouse at 100 umol/kg, po after 120 mins by hot plate test; assay type: functional; how it was run: as §1
Mus musculus [9] = experiment: Hepatotoxicity in Swiss mouse assessed as increase in serum gamma-glutamyl transferase at 100 umol/kg, po for five days after 24 hrs of last dose; assay type: toxicity, organism-based; details: in vivo
How it was run: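 Swiss mice received 100 µmol/kg p.o. daily for five days (n = 6; vehicle n = 5). 24 h after the last dose, blood was drawn under ethyl ether anaesthesia, and serum was separated at 3000 × g for 15 min and kept at 4 °C. gGT was assayed by a kinetic kit method, in U/L. ANOVA with Dunnett test.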

Mus musculus [10] = experiment: Analgesic activity in po dosed Swiss mouse assessed as inhibition of acetic acid-induced abdominal writhings administered 60 mins before acetic acid challenge measured for 25 mins; assay type: functional; details: Abdomen
How it was run: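 Swiss mice (20–30 g). Oral dosing before i.p. 0.6% (v/v) acetic acid, 0.1 mL/10 g. Writhes (abdominal contraction, pelvic rotation, hind-limb extension) counted for 20 min starting 5 min after injection. Result expressed as % inhibition vs vehicle controls. Screening at 100 µmol/kg p.o.; dose-response at 100, 30, 10 and 3 µmol/kg with ID50 by linear regression. n = 8.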

Mus musculus [11] = experiment: Antihyperalgesic activity in Swiss mouse assessed as inhibition of formalin-induced nociception at 100 umol/kg, po administered 40 mins before formalin challenge measured after 0 to 5 mins; assay type: functional, organism-based
Mus musculus [12] = experiment: Analgesic activity in Swiss mouse at 15 umol/kg, ip after 60 mins by hot plate test; assay type: functional
How it was run: (§2)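 Hot-plate reference arm in Swiss mice: morphine 15 µmol/kg i.p. Animals placed on a plate at 55 ± 1 °C. Paw-licking or jumping latency read 30, 60, 90 and 120 min after treatment. Baseline is the mean of readings at 30 and 60 min before treatment. n = 8.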

Mus musculus [13] = experiment: Analgesic activity in Swiss mouse at 15 umol/kg, ip after 90 mins by hot plate test; assay type: functional; how it was run: as §2
Mus musculus [14] = experiment: Analgesic activity in Swiss mouse at 15 umol/kg, ip after 30 mins by hot plate test; assay type: functional; how it was run: as §2
Mus musculus [15] = experiment: Analgesic activity in Swiss mouse at 15 umol/kg, ip after 120 mins by hot plate test; assay type: functional; how it was run: as §2

| Compound | Activity (Mus musculus [1]) | Activity (Mus musculus [2]) | Activity (Mus musculus [3]) | Activity (Mus musculus [4]) | Activity (Mus musculus [5]) | Activity (Mus musculus [6]) | Activity (Mus musculus [7]) | Activity (Mus musculus [8]) | Activity (Mus musculus [9]) | Activity (Mus musculus [10]) | Activity (Mus musculus [11]) | Activity (Mus musculus [12]) | Activity (Mus musculus [13]) | Activity (Mus musculus [14]) | Activity (Mus musculus [15]) |
| --- | --- | --- | --- | --- | --- | --- | --- | --- | --- | --- | --- | --- | --- | --- | --- |
| CC(=O)Nc1ccc(O)cc1 [ACETAMINOPHEN] | 60.6% | 51.8% | inactive | -1.1 °C | Toxic | 54.6% | 34% | 54.6% |  |  |  |  |  |  |  |
| CC(=O)Nc1ccc(S(=O)(=O)N2CCN(C)CC2)cc1 | 47.9% | 57.5% | inactive | -1.8 °C | Non-toxic | 19.6% | 75% | 21.3% | Non-toxic | Dose-dependent effect | inactive |  |  |  |  |
| CCN(CC)S(=O)(=O)c1ccc(NC(C)=O)cc1 | 0% | 2.4% | Active | -1.8 °C |  | 0% | 45.8% | 0% |  |  |  |  |  |  |  |
| CCNS(=O)(=O)c1ccc(NC(C)=O)cc1 | 6% | 23% | inactive | 0.2 °C |  | 32.8% | 48.6% | 24.2% |  |  | inactive |  |  |  |  |
| CC(=O)Nc1ccc(S(=O)(=O)N2CCSCC2)cc1 | 28.6% | 25% | inactive | -0.7 °C |  | 48.3% | 44% | 65.1% |  |  | inactive |  |  |  |  |
| CC(=O)Nc1ccc(S(=O)(=O)N2CCNCC2)cc1 | 7.2% | 23.5% | inactive | 0.2 °C |  | 37.1% | 61.1% | 0% |  |  |  |  |  |  |  |
| CN1CC[C@]23c4c5ccc(O)c4O[C@H]2[C@@H](O)C=C[C@H]3[C@H]1C5 [MORPHINE] |  |  |  |  |  |  |  |  |  |  |  | 74.7% | 57.8% | 78.9% | 32.1% |
| CC(=O)Nc1ccc(S(=O)(=O)N2CCOCC2)cc1 | 23.3% | 22% | inactive | -1.4 °C |  | 20.7% | 43.2% | 8% |  |  |  |  |  |  |  |
| CC(=O)Nc1ccc(S(=O)(=O)N2CCCCC2)cc1 | 14.3% | 26.5% | Active | -0.8 °C |  | 18.2% | 29.6% | 30.7% |  |  |  |  |  |  |  |

— ChEMBL document CHEMBL1153756, “Synthesis and pharmacological evaluation of N-phenyl-acetamide sulfonamides designed as novel non-hepatotoxic analgesic candidates” (Eur J Med Chem, 2009)
